ChEMBL document CHEMBL4715736, “Identification of anticancer agents based on the thieno[2,3-b]pyridine and 1H-pyrazole molecular scaffolds” (2016)

Columns and labels:
Type in all cases: functional
CAKI-1 = assay: Growth inhibition of human CAKI-1 cells assessed as cell growth at 0.01 uM incubated for 48 hrs by sulforhodamine B assay relative to control; conditions: read-out: Activity
How it was run: (§1)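 NCI Developmental Therapeutics Program NCI60 panel. Compounds that were active in the 10 µM one-dose screen went on to dose–response testing. Growth at each concentration is expressed relative to untreated control (100%). GI50 (concentration giving 50% of maximal inhibition of proliferation) and TGI (concentration giving total growth inhibition) were derived from the curves.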

HCT-116 = assay: Growth inhibition of human HCT-116 cells assessed as cell growth at 100 uM incubated for 48 hrs by sulforhodamine B assay relative to control; conditions: read-out: Activity
MCF7 = assay: Growth inhibition of human MCF7 cells assessed as cell growth at 0.1 uM incubated for 48 hrs by sulforhodamine B assay relative to control; conditions: read-out: Activity
SK-MEL-2 = assay: Growth inhibition of human SK-MEL-2 cells incubated for 48 hrs by sulforhodamine B assay
How it was run: (§2)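 NCI DTP 60-line human tumour panel. Dose-response curves were run only for ligands active in the initial 10 µM screen. GI50 (concentration giving 50% of maximal inhibition of proliferation) and TGI (concentration giving total growth inhibition) were derived from these curves.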

Hs-578T = assay: Growth inhibition of human Hs-578T cells assessed as cell growth at 1 uM incubated for 48 hrs by sulforhodamine B assay relative to control; conditions: read-out: Activity
NCI-H226 = assay: Growth inhibition of human NCI-H226 cells assessed as cell growth at 0.1 uM incubated for 48 hrs by sulforhodamine B assay relative to control; conditions: read-out: Activity
MDA-MB-435 [1] = assay: Growth inhibition of human MDA-MB-435 cells assessed as cell growth at 1 uM incubated for 48 hrs by sulforhodamine B assay relative to control; conditions: read-out: Activity
RXF 393 = assay: Growth inhibition of human RXF 393 cells assessed as cell growth at 0.01 uM incubated for 48 hrs by sulforhodamine B assay relative to control; conditions: read-out: Activity
IGROV-1 [2] = assay: Growth inhibition of human IGROV-1 cells assessed as cell growth at 0.1 uM incubated for 48 hrs by sulforhodamine B assay relative to control; conditions: read-out: Activity
MDA-MB-231 = assay: Growth inhibition of human MDA-MB-231 cells incubated for 48 hrs by sulforhodamine B assay; conditions: for CC50: read-out: LC50 (the source's name)
How it was run: (§3)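 NCI60 panel at the NCI Developmental Therapeutics Program. Only compounds active in the 10 µM screen went to dose-response testing. GI50, the concentration giving 50% of maximal inhibition of proliferation, and TGI, the concentration giving total growth inhibition, were derived from the dose-response curves.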

SK-MEL-5 = assay: Growth inhibition of human SK-MEL-5 cells assessed as cell growth at 100 uM incubated for 48 hrs by sulforhodamine B assay relative to control; conditions: read-out: Activity
SW-620 = assay: Growth inhibition of human SW-620 cells assessed as cell growth at 0.01 uM incubated for 48 hrs by sulforhodamine B assay relative to control; conditions: read-out: Activity
NCI-H522 = assay: Growth inhibition of human NCI-H522 cells assessed as cell growth at 0.1 uM incubated for 48 hrs by sulforhodamine B assay relative to control; conditions: read-out: Activity
IGROV-1 [3] = assay: Growth inhibition of human IGROV-1 cells assessed as cell growth at 1 uM incubated for 48 hrs by sulforhodamine B assay relative to control; conditions: read-out: Activity
RPMI-8226 [4] = assay: Growth inhibition of human RPMI-8226 cells assessed as cell growth at 1 uM incubated for 48 hrs by sulforhodamine B assay relative to control; conditions: read-out: Activity
HOP-62 = assay: Growth inhibition of human HOP-62 cells assessed as cell growth at 1 uM incubated for 48 hrs by sulforhodamine B assay relative to control; conditions: read-out: Activity
HCT-15 = assay: Growth inhibition of human HCT-15 cells assessed as cell growth at 0.01 uM incubated for 48 hrs by sulforhodamine B assay relative to control; conditions: read-out: Activity
SR [5] = assay: Growth inhibition of human SR cells assessed as cell growth at 100 uM incubated for 48 hrs by sulforhodamine B assay relative to control; conditions: read-out: Activity
OVCAR-4 = assay: Growth inhibition of human OVCAR-4 cells assessed as cell growth at 0.1 uM incubated for 48 hrs by sulforhodamine B assay relative to control; conditions: read-out: Activity
SNB-75 = assay: Growth inhibition of human SNB-75 cells assessed as cell growth at 1 uM incubated for 48 hrs by sulforhodamine B assay relative to control; conditions: read-out: Activity
OVCAR-8 [6] = assay: Growth inhibition of human OVCAR-8 cells assessed as cell growth at 0.01 uM incubated for 48 hrs by sulforhodamine B assay relative to control; conditions: read-out: Activity
MOLT-4 [7] = assay: Growth inhibition of human MOLT-4 cells assessed as cell growth at 1 uM incubated for 48 hrs by sulforhodamine B assay relative to control; conditions: read-out: Activity
ACHN = assay: Growth inhibition of human ACHN cells assessed as cell growth at 0.01 uM incubated for 48 hrs by sulforhodamine B assay relative to control; conditions: read-out: Activity
MOLT-4 [8] = assay: Growth inhibition of human MOLT-4 cells assessed as cell growth at 0.1 uM incubated for 48 hrs by sulforhodamine B assay relative to control; conditions: read-out: Activity
M14 [9] = assay: Growth inhibition of human M14 cells incubated for 48 hrs by sulforhodamine B assay; how it was run: as §3
SN12C = assay: Growth inhibition of human SN12C cells assessed as cell growth at 0.01 uM incubated for 48 hrs by sulforhodamine B assay relative to control; conditions: read-out: Activity
U-251 = assay: Growth inhibition of human U-251 cells incubated for 48 hrs by sulforhodamine B assay; how it was run: as §2
SR [10] = assay: Growth inhibition of human SR cells assessed as cell growth at 0.1 uM incubated for 48 hrs by sulforhodamine B assay relative to control; conditions: read-out: Activity
OVCAR-8 [11] = assay: Growth inhibition of human OVCAR-8 cells assessed as cell growth at 100 uM incubated for 48 hrs by sulforhodamine B assay relative to control; conditions: read-out: Activity
K562 = assay: Growth inhibition of human K562 cells assessed as cell growth at 0.1 uM incubated for 48 hrs by sulforhodamine B assay relative to control; conditions: read-out: Activity
M14 [12] = assay: Growth inhibition of human M14 cells assessed as cell growth at 1 uM incubated for 48 hrs by sulforhodamine B assay relative to control; conditions: read-out: Activity
MDA-MB-435 [13] = assay: Growth inhibition of human MDA-MB-435 cells assessed as cell growth at 100 uM incubated for 48 hrs by sulforhodamine B assay relative to control; conditions: read-out: Activity
RPMI-8226 [14] = assay: Growth inhibition of human RPMI-8226 cells assessed as cell growth at 0.01 uM incubated for 48 hrs by sulforhodamine B assay relative to control; conditions: read-out: Activity
786-0 = assay: Growth inhibition of human 786-0 cells assessed as cell growth at 0.1 uM incubated for 48 hrs by sulforhodamine B assay relative to control; conditions: read-out: Activity; how it was run: as §1
UACC-62 = assay: Growth inhibition of human UACC-62 cells assessed as cell growth at 0.01 uM incubated for 48 hrs by sulforhodamine B assay relative to control; conditions: read-out: Activity

Cc1ccc(NC(=O)c2sc3nc4c(cc3c2N)C(=O)CCC4)cc1C
growth at 0.01 µM (CAKI-1): 96%
growth at 100 µM (HCT-116): 8%
growth at 0.1 µM (MCF7): 86%
GI50 (SK-MEL-2): 0.463 µM
LC50 (SK-MEL-2): > 100 µM
TGI (SK-MEL-2): > 100 µM
growth at 1 µM (Hs-578T): 16%
growth at 0.1 µM (NCI-H226): 88%
growth at 1 µM (MDA-MB-435 [1]): -58%
growth at 0.01 µM (RXF 393): 87%
growth at 0.1 µM (IGROV-1 [2]): 99%
GI50 (MDA-MB-231): 1.51 µM
TGI (MDA-MB-231): > 100 µM
CC50 (MDA-MB-231): > 100 µM
growth at 100 µM (SK-MEL-5): -57%
growth at 0.01 µM (SW-620): 99%
growth at 0.1 µM (NCI-H522): 82%
growth at 1 µM (IGROV-1 [3]): 51%
growth at 1 µM (RPMI-8226 [4]): 57%
growth at 1 µM (HOP-62): 40%
growth at 0.01 µM (HCT-15): 95%
growth at 100 µM (SR [5]): -14%
growth at 0.1 µM (OVCAR-4): 82%
growth at 1 µM (SNB-75): -7%
growth at 0.01 µM (OVCAR-8 [6]): 97%
growth at 1 µM (MOLT-4 [7]): 82%
growth at 0.01 µM (ACHN): 98%
growth at 0.1 µM (MOLT-4 [8]): 106%
GI50 (M14 [9]): 0.366 µM
LC50 (concentration killing 50% of cells) (M14 [9]): > 100 µM
TGI (M14 [9]): > 100 µM
growth at 0.01 µM (SN12C): 94%
GI50 (U-251): 0.68 µM
LC50 (concentration killing 50% of cells) (U-251): > 100 µM
TGI (U-251): ≥ 100 µM
growth at 0.1 µM (SR [10]): 108%
growth at 100 µM (OVCAR-8 [11]): 11%
growth at 0.1 µM (K562): 118%
growth at 1 µM (M14 [12]): 22%
growth at 100 µM (MDA-MB-435 [13]): -46%
growth at 0.01 µM (RPMI-8226 [14]): 99%
growth at 0.1 µM (786-0): 88%

CN1CCc2nc3sc(C(N)=O)c(N)c3c(-c3cccs3)c2C1
growth at 0.01 µM (CAKI-1): 95%
growth at 100 µM (HCT-116): 3%
growth at 0.1 µM (MCF7): 107%
GI50 (SK-MEL-2): 2.67 µM
LC50 (SK-MEL-2): > 100 µM
TGI (SK-MEL-2): 6.22 µM
growth at 1 µM (Hs-578T): 91%
growth at 0.1 µM (NCI-H226): 89%
growth at 1 µM (MDA-MB-435 [1]): 90%
growth at 0.01 µM (RXF 393): 97%
growth at 0.1 µM (IGROV-1 [2]): 116%
GI50 (MDA-MB-231): 4.77 µM
TGI (MDA-MB-231): > 100 µM
CC50 (MDA-MB-231): > 100 µM
growth at 100 µM (SK-MEL-5): -42%
growth at 0.01 µM (SW-620): 105%
growth at 0.1 µM (NCI-H522): 100%
growth at 1 µM (IGROV-1 [3]): 129%
growth at 1 µM (RPMI-8226 [4]): 119%
growth at 1 µM (HOP-62): 102%
growth at 0.01 µM (HCT-15): 103%
growth at 100 µM (SR [5]): -19%
growth at 0.1 µM (OVCAR-4): 107%
growth at 1 µM (SNB-75): 99%
growth at 0.01 µM (OVCAR-8 [6]): 106%
growth at 1 µM (MOLT-4 [7]): 85%
growth at 0.01 µM (UACC-62): 99%
growth at 0.1 µM (MOLT-4 [8]): 91%
GI50 (M14 [9]): 4.19 µM
LC50 (concentration killing 50% of cells) (M14 [9]): > 100 µM
TGI (M14 [9]): 19.4 µM
growth at 0.01 µM (SN12C): 98%
GI50 (U-251): 3.18 µM
LC50 (concentration killing 50% of cells) (U-251): > 100 µM
TGI (U-251): > 100 µM
growth at 0.1 µM (SR [10]): 96%
growth at 100 µM (OVCAR-8 [11]): 5%
growth at 0.1 µM (K562): 97%
growth at 1 µM (M14 [12]): 115%
growth at 100 µM (MDA-MB-435 [13]): 3%
growth at 0.01 µM (RPMI-8226 [14]): 108%
growth at 0.1 µM (786-0): 99%
